Source: ChEMBL document CHEMBL5505959, “Identification of 4-amino-2-Pyridones as new potent PCSK9 inhibitors: From phenotypic hit discovery to in vivo tolerability” (Eur J Med Chem, 2024)
The source made the active and inactive calls. The rule behind the calls is not given here.

How the values were obtained:
HepG2 [1] = experiment: Cytotoxicity against human HepG2 cells assessed as reduction in cell viability at 5 uM measured after 24 hrs by SRB assay relative to control; assay type: functional
Outline: (§1)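 HepG2 seeded 8000 cells/well in complete MEM; next day medium replaced with 0.4 % FBS medium containing compound or DMSO control. Viability was read by sulforhodamine B assay after 24 h, with absorbance at 570 nm. Dose-response series used 6.25, 12.5, 25, 50 or 100 μM; newer analogues were tested at a fixed 5 μM. Data are mean ± SD of three independent experiments.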

HepG2 [2] = experiment: Cytotoxicity against human HepG2 cells assessed as reduction in cell viability at 100 uM measured after 24 hrs by SRB assay; assay type: functional, cell-based; outline: as §1
HepG2 [3] = experiment: Downregulation of PCSK9 mRNA level in human HepG2 cells at 6 to 25 uM by qRT-PCR analysis; assay type: functional, cell-based; settings: dose 6-25 µM
Outline: (§2)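 Total RNA was taken from treated HepG2 cells for RT-qPCR of PCSK9, FAS and HMG-CoA reductase. Cycling was 50 °C 10 min, 95 °C 2 min, then 40 cycles of 95 °C 5 s and 60 °C 10 s. Relative quantification used ΔΔCt against 18S, corrected for primer efficiency. Mean ± SD of three independent experiments.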

HepG2 [4] = experiment: Downregulation of PCSK9 protein level in human HepG2 cells at 5 uM by Western blot analysis; assay type: functional, cell-based
Outline: (§3)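 HepG2 cells were treated overnight or for 24 h, alone or with simvastatin 40 μM. Lysates (1 % NP-40, 150 mM NaCl, 50 mM Tris-HCl pH 7.5) were loaded at 25 µg protein on 4–20 % SDS-PAGE. Blots were probed for proPCSK9, mature PCSK9 and LDLR, and densitometry was normalized to β-actin or GAPDH. Mean ± SD of three independent experiments.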

HepG2 [5] = experiment: Downregulation of mature PCSK9 level in human HepG2 cells by Western blot analysis; assay type: functional, cell-based; outline: as §3
HepG2 [6] = experiment: Downregulation of proPCSK9 level in human HepG2 cells by Western blot analysis; assay type: functional, cell-based; outline: as §3
HepG2 [7] = experiment: Induction of LDLR expression in human HepG2 cells by Western blot analysis; assay type: functional, cell-based; outline: as §3
[8] = Toxicity in C57BL/6 mouse assessed as reduction in ALT plasma level at 40 mg/kg, sc measured after 7 days by ELISA method; assay type: organism-based; settings: in vivo, 168 h, time 7 day
Outline: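 Male C57BL/6J mice, 3 months old, dosed subcutaneously at 40 mg/kg daily for seven days in Transcutol. Killed under isoflurane 6 h after the final dose. Retro-orbital blood taken into EDTA and spun at 3000 rpm, 4 °C, 10 min. Plasma ALT measured by ELISA kit. Mean ± SEM, n = 5–6 per group.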

[9] = Induction of LDLR expression in human HepG2 cells by measuring fold increase by Western blot analysis; assay type: functional; outline: as §3
HepG2 [10] = experiment: Effect on proPCSK9 expression in human HepG2 cells by Western blot analysis; assay type: functional, cell-based; outline: as §3
HepG2 [11] = experiment: Downregulation of simvastatin induced PCSK9 expression in human HepG2 cells measured after 24 hrs by Western blot analysis; assay type: functional, cell-based; outline: as §3
HepG2 [12] = experiment: Cytotoxicity against human HepG2 cells assessed as reduction in cell viability at 6 to 100 uM measured after 24 hrs by SRB assay; assay type: functional, cell-based; settings: dose 6-100 µM; outline: as §1
HepG2 [13] = experiment: Downregulation of PCSK9 mRNA level in human HepG2 cells at 25 uM by qRT-PCR analysis; assay type: functional, cell-based; outline: as §2
HepG2 [14] = experiment: Cytotoxicity against human HepG2 cells assessed as reduction in cell viability at 25 uM measured after 24 hrs by SRB assay; assay type: functional, cell-based; outline: as §1
HepG2 [15] = experiment: Cytotoxicity against human HepG2 cells assessed as reduction in cell viability at 50 to 100 uM measured after 24 hrs by SRB assay; assay type: functional, cell-based; settings: dose 50-100 µM; outline: as §1
HepG2 [16] = experiment: Inhibition of PCSK9 transcription activity in human HepG2 cells harbouring FLAG tagged PCSK9 at 6.25 to 12.5 uM incubated for 24 hrs by luciferase assay; assay type: functional, cell-based; settings: dose 6.25-12.5 µM
HepG2 [17] = experiment: Induction of LDLR expression in human HepG2 cells at 6.25 incubated for 24 hrs in presence of simvastatin by Western blot analysis; assay type: functional, cell-based; outline: as §3
[18] = Downregulation of simvastatin induced PCSK9 expression in human HepG2 cells at 12.5 uM by Western blot analysis relative to control; assay type: functional; outline: as §3
HepG2 [19] = experiment: Effect on FAS mRNA level in human HepG2 cells at 6.25 to 25 uM by qRT-PCR analysis; settings: dose 6.25-25 µM
HepG2 [20] = experiment: Effect on HMG-CoA reductase mRNA level in human HepG2 cells at 6.25 to 25 uM by qRT-PCR analysis; assay type: functional, cell-based; settings: dose 6.25-25 µM; outline: as §2
HepG2 [21] = experiment: Downregulation of PCSK9 mRNA level in human HepG2 cells by qRT-PCR analysis; assay type: functional, cell-based; settings: dose 6.25-25 µM; outline: as §2
[22] = Downregulation of proPCSK9 protein expression in human HepG2 cells at 12.5 uM by Western blot analysis relative to control; assay type: functional; outline: as §3
HepG2 [23] = experiment: Downregulation of PCSK9 level in human HepG2 cells at 6.25 to 12.5 uM under conditioned media by ELISA method; assay type: functional, cell-based; settings: dose 6.25-12.5 µM
Outline: (§4)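 Secreted PCSK9 was measured in HepG2 conditioned media with a human PCSK9 DuoSet sandwich ELISA. Media were centrifuged at 15000 rpm for 10 min and diluted before reading absorbance at 450 nm. Values were normalized to HepG2 total protein content. Mean ± SD of three independent experiments.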

HepG2 [24] = experiment: Effect on HMG-CoA reductase mRNA level in human HepG2 cells at 50 to 100 uM by qRT-PCR analysis; assay type: functional, cell-based; settings: dose 50-100 µM; outline: as §2
HepG2 [25] = experiment: Inhibition of PCSK9 promotor activity in human HepG2 cells harbouring pGL3-PCSK9-SRE mutant at 6.25 to 12.5 uM incubated for 24 hrs by luciferase assay; assay type: functional, cell-based; settings: dose 6.25-12.5 µM
Outline: (§5)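 HepG2 cells were seeded at 8 × 10⁵ per well and transiently transfected with pGL3-PCSK9-D4 (−440 to −94 region), or with SRE- or HNF-mutant constructs. At 48 h post-transfection, cells were treated 24 h with compound or simvastatin 5 μM. Promoter activity was read as luciferase luminescence.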

[26] = Downregulation of mature PCSK9 protein expression in human HepG2 cells at 12.5 uM by Western blot analysis relative to control; assay type: functional; outline: as §3
HepG2 [27] = experiment: Downregulation of proPCSK9 protein expression in human HepG2 cells at 6.25 uM by Western blot analysis; assay type: functional, cell-based; outline: as §3
HepG2 [28] = experiment: Inhibition of PCSK9 promotor activity in human HepG2 cells harbouring pGL3-PCSK9-HNF mutant at 6.25 to 12.5 uM incubated for 24 hrs by luciferase assay; assay type: functional, cell-based; settings: dose 6.25-12.5 µM; outline: as §5
[29] = Downregulation of extracellular PCSK9 level in human HepG2 cells at 6.25 to 12.5 uM under conditioned media by ELISA method relative to control; assay type: functional; settings: dose 6.25-12.5 µM; outline: as §4
[30] = Downregulation of PCSK9 expression in human HepG2 cells at 6.25 to 12.5 uM by Western blot analysis relative to control; assay type: functional; settings: dose 6.25-12.5 µM; outline: as §3
HepG2 [31] = experiment: Inhibition of simvastatin induced PCSK9 activation in human HepG2 cells at 6.25 to 12.5 uM incubated for 24 hrs by luciferase assay; assay type: functional, cell-based; settings: dose 6.25-12.5 µM; outline: as §5
HepG2 [32] = experiment: Downregulation of mature PCSK9 protein expression in human HepG2 cells at 6.25 uM by Western blot analysis; assay type: functional, cell-based; outline: as §3
HepG2 [33] = experiment: Inhibition of basal PCSK9 activity in human HepG2 cells at 6.25 to 12.5 uM incubated for 24 hrs by luciferase assay; assay type: functional, cell-based; settings: dose 6.25-12.5 µM; outline: as §5

In the case of `Cc1cc(NC2CCCC2)cc(=O)n1Cc1ccc(C(F)(F)F)cc1`, the Activity (HepG2 [1]) is reported as >95%.

In the case of `CCCCCNc1cc(C)n(CCCCC)c(=O)c1`, the Activity (HepG2 [2]) is reported as “Active”, the Activity (HepG2 [3]) is reported as “Active” and the Activity (HepG2 [4]) is reported as “Active”.

For `CCCCCn1c(C)cc(NCc2ccccc2)cc1=O`, the Activity (HepG2 [1]) was >95%.

For `CCCCCNc1cc(C)n(Cc2ccc(OC)cc2)c(=O)c1`, the Activity (HepG2 [5]) was “Active”, the Activity (HepG2 [6]) was “Active” and the Activity (HepG2 [7]) was “inactive”.

With `Cc1cc(NCc2ccc(Cl)cc2)cc(=O)n1Cc1ccc(Cl)cc1` the Activity (HepG2 [1]) was >95%.

In the case of `COc1ccc(CNc2cc(C)n(Cc3ccc(OC)c(OC)c3)c(=O)c2)cc1OC`, the Activity (HepG2 [1]) is reported as >95%.

For `Cc1cc(NCc2ccccc2)cc(=O)n1CCC(C)C`, the Activity (HepG2 [1]) was >95%.

With `Cc1cc(C(=O)C2=C(O)C(=O)N(CCCN3CCOCC3)C2c2ccncc2)ccc1OCc1ccccc1` (configuration not stated) the Activity [8] was “Non-Toxic”.

With `CCCCCNc1cc(C)n(Cc2cccc(OC)c2OC)c(=O)c1` the Activity (HepG2 [1]) was >95%.

In the case of `Cc1cc(NCc2ccc(CCC(C)C)cc2)cc(=O)n1Cc1ccc(CCC(C)C)cc1`, the “fold change (FC)” value [9] is reported as 3, the Activity (HepG2 [10]) is reported as “inactive” and the Activity (HepG2 [1]) is reported as >95%.

With `COc1cccc(CNc2cc(C)n(Cc3cccc(OC)c3OC)c(=O)c2)c1OC` the Activity (HepG2 [1]) was >95%.

For `Cc1cc(NCc2ccc(C(F)(F)F)cc2)cc(=O)n1CC(C)C`, the Activity (HepG2 [1]) was >95%.

For `Cc1cc(NCCC(C)C)cc(=O)n1Cc1ccccc1`, the Activity (HepG2 [1]) was >95%.

With `CCC(C)(C)C(=O)O[C@H]1C[C@@H](C)C=C2C=C[C@H](C)[C@H](CC[C@@H]3C[C@@H](O)CC(=O)O3)[C@H]21` the Activity (HepG2 [11]) was “inactive”.

In the case of `CCCCCNc1cc(C)n(Cc2ccccc2)c(=O)c1`, the Activity (HepG2 [1]) is reported as >95%.

With `CCCCCn1c(C)cc(NCc2ccc(Cl)cc2)cc1=O` the Activity (HepG2 [12]) was “inactive”, the Activity (HepG2 [3]) was “Active” and the Activity (HepG2 [4]) was “Active”.

With `CCCCCn1c(C)cc(NCc2ccc(C(F)(F)F)cc2)cc1=O` the Activity (HepG2 [1]) was >95%.

With `Cc1cc(NCc2ccc(Cl)cc2)cc(=O)n1CCC(C)C` the Activity (HepG2 [1]) was >95%.

In the case of `Cc1cc(NCCc2ccccc2)cc(=O)n1Cc1ccc(Cl)cc1`, the Activity (HepG2 [13]) is reported as “Active”, the Activity (HepG2 [14]) is reported as “inactive” and the Activity (HepG2 [15]) is reported as “Active”.

With `COc1ccc(CNc2cc(C)n(Cc3ccc(OC)cc3)c(=O)c2)cc1` the Activity (HepG2 [1]) was >95%.

In the case of `CCCCCN(C(C)=O)c1cc(C)n(Cc2ccc(C(F)(F)F)cc2)c(=O)c1`, the Activity (HepG2 [1]) is reported as >95%.

For `COc1ccc(Cn2c(C)cc(NC3CCCC3)cc2=O)cc1`, the Activity (HepG2 [1]) was >95%.

With `CCCCCNc1cc(C)n(Cc2ccc(C(F)(F)F)cc2)c(=O)c1` the Activity (HepG2 [1]) was >95%.

With `CCCCCNc1cc(C)n(Cc2ccc(Cl)cc2)c(=O)c1` the inhibition (HepG2 [16]) was “inactive”, the Activity (HepG2 [17]) was “Active” and the Activity [18] was 100%. For the same molecule, the Activity (HepG2 [19]) was “inactive”, the Activity (HepG2 [20]) was “inactive” and the Activity (HepG2 [21]) was “Dose-Dependent Effect”. For the same molecule, the Activity [22] was 100%, the Activity (HepG2 [23]) was “Active” and the Activity (HepG2 [24]) was “Active”. For the same molecule, the inhibition (HepG2 [25]) was “inactive”, the Activity [26] was 100% and the Activity (HepG2 [27]) was “inactive”. The inhibition (HepG2 [28]) was “inactive”, the Activity [29] was 35.8% and the Activity [30] was 65%. For the same molecule, the inhibition (HepG2 [31]) was “Active”, the Activity (HepG2 [32]) was “inactive” and the inhibition (HepG2 [33]) was “inactive”.

In the case of `CC(=O)N(Cc1ccc(C(F)(F)F)cc1)c1cc(C)n(Cc2ccc(C(F)(F)F)cc2)c(=O)c1`, the Activity (HepG2 [1]) is reported as >95%.
